# Reference: ChEMBL document CHEMBL1949638, “4'-bromo-5,6,7-trimethoxyflavone represses lipopolysaccharide-induced iNOS and COX-2 expressions by suppressing the NF-κB signaling pathway in RAW 264.7 macrophages” (Bioorg Med Chem Lett, 2012)
# Calls of active or inactive are those of the source. The rule behind the calls is not given here.
# Tests used:
# RAW264.7 [1] = experiment: Antiinflammatory activity against mouse RAW264.7 cells assessed as inhibition of LPS-induced PGE2 production at 25 uM by EIA; format: functional
# RAW264.7 [2] = experiment: Antiinflammatory activity against mouse RAW264.7 cells assessed as inhibition of LPS-induced NO production at 25 uM preincubated for 1 hr before LPS challenge measured after 24 hrs by Griess method; format: functional
# Procedure, shortened: (§1)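 Pretreatment with test agent for 1 h, then LPS 1 μg/ml for 24 h; nitrite in culture medium measured by Griess assay. IC50 derived; means ± SDs of three independent experiments. L-NIL 10 μM served as reference NO inhibitor.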
# RAW264.7 [3] = experiment: Cytotoxicity against mouse RAW264.7 cells; format: cell-based
# RAW264.7 [4] = experiment: Inhibition of NF-kappaB in mouse RAW264.7 cells assessed as suppression of LPS-induced COX2 mRNA level at 6.25 to 25 uM after 4 hrs by quantitative RT-PCR analysis; format: cell-based
# Procedure, shortened: (§2)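 Total RNA taken from cells exposed to LPS 1 μg/ml with or without 6.25, 12.5 or 25 μM compound for 4 h. Steady-state iNOS and COX-2 mRNA measured by qRT-PCR and expressed as a ratio to β-actin. Means ± SDs, n=3 independent experiments. ANOVA with Dunnett's test.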
# RAW264.7 [5] = experiment: Inhibition of NF-kappaB activation in LPS-stimulated mouse RAW264.7 cells assessed as blockage of IkappaBalpha phosphorylation pretreated at 6.25 to 25 uM for 1 hr before LPS challenge measured after 15 to 60 mins post challenge by Western blotting; format: cell-based
# Procedure, shortened: (§3)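 Pretreatment 1 h at 6.25, 12.5 or 25 μM, then LPS 1 μg/ml for 15 min or 1 h. Cytosolic extracts immunoblotted for phospho-IκBα and IκBα, with β-actin as loading control. Blots representative of three experiments.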
# RAW264.7 [6] = experiment: Inhibition of NF-kappaB in mouse RAW264.7 cells assessed as reduction of LPS-induced TNFalpha release at 6.25 to 25 uM pretreated for 1 hr before LPS challenge and measured after 24 hrs post LPS challenge by EIA; format: cell-based
# Procedure, shortened: (§4)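 Compound at 6.25, 12.5 or 25 μM given 1 h ahead of LPS 1 μg/ml, then 24 h incubation. TNF-α, IL-6 and IL-1β in culture medium quantified by EIA kits. Means ± SDs of three independent experiments.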
# RAW264.7 [7] = experiment: Antiinflammatory activity against mouse RAW264.7 cells assessed as inhibition of LPS-induced NO production preincubated for 1 hr before LPS challenge measured after 24 hrs by Griess method; format: functional, cell-based; procedure, shortened: as §1
# [8] = system: Peritoneal macrophage cell; experiment: Antiinflammatory activity against thioglycolate-stimulated C57BL/6 mouse peritoneal macrophages assessed as inhibition of LPS-induced PGE2 production by EIA; format: functional, cell-based
# RAW264.7 [9] = experiment: Inhibition of NF-kappaB in mouse RAW264.7 cells co-transfected with pCOX-2-luc reporter with pRL-TK-luc assessed as inhibition of LPS-induced COX2 expression pretreated for 1 hr before LPS challenge by luciferase assay; format: cell-based
# Procedure, shortened: (§5)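 Cells transiently co-transfected with the piNOS-luc or pCOX-2-luc reporter plus pRL-TK-luc, then pretreated 1 h with 6.25, 12.5 or 25 μM before LPS. Luciferase activity read on a luminometer. Means ± SDs of three independent experiments.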
# RAW264.7 [10] = experiment: Inhibition of NF-kappaB in mouse RAW264.7 cells co-transfected with piNOS-luc reporter with pRL-TK-luc assessed as inhibition of LPS-induced iNOS expression pretreated for 1 hr before LPS challenge by luciferase assay; format: cell-based; procedure, shortened: as §5
# RAW264.7 [11] = experiment: Inhibition of NF-kappaB in mouse RAW264.7 cells assessed as reduction of LPS-induced TNFalpha mRNA expression at 6.25 to 25 uM after 4 hrs by quantitative RT-PCR analysis; format: cell-based
# Procedure, shortened: (§6)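 RNA prepared after 4 h of LPS 1 μg/ml stimulation with or without 6.25–25 μM compound. TNF-α, IL-6 and IL-1β transcripts quantified by qRT-PCR and normalised to β-actin. Three independent experiments.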
# RAW264.7 [12] = experiment: Inhibition of NF-kappaB in mouse RAW264.7 cells assessed as suppression of LPS-induced iNOS mRNA level at 6.25 to 25 uM after 4 hrs by quantitative RT-PCR analysis; format: cell-based; procedure, shortened: as §2
# RAW264.7 [13] = experiment: Inhibition of NF-kappaB in mouse RAW264.7 cells assessed as inhibition of LPS-induced iNOS expression preincubated 1 hr before LPS challenge measured after 24 hrs by Western blot analysis; format: cell-based
# Procedure, shortened: (§7)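 1 h pretreatment at 6.25, 12.5 or 25 μM, then LPS 1 μg/ml for 24 h. Controls had neither LPS nor compound. 30 μg total protein run on SDS–PAGE, blotted to nitrocellulose, probed with iNOS- and COX-2-specific antibodies. Blots representative of three experiments.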
# [14] = system: Peritoneal macrophage cell; experiment: Antiinflammatory activity against thioglycolate-stimulated C57BL/6 mouse peritoneal macrophages assessed as inhibition of LPS-induced NO production preincubated for 1 hr before LPS challenge measured after 24 hrs by Griess method; format: functional, cell-based
# Procedure, shortened: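 Peritoneal macrophages harvested from thioglycolate-injected C57BL/6 mice. Test agent 6.25, 12.5 or 25 μM added 1 h before LPS 1 μg/ml, with 24 h incubation. NO in the medium measured by Griess assay. Three independent experiments, means ± SDs.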
# RAW264.7 [15] = experiment: Inhibition of NF-kappaB activation in mouse LPS-stimulated RAW264.7 cells co-transfected with pNF-KappaB-luc reporter and pRL-TK-luc pretreated for 1 hr before LPS challenge measured after 1 hr post challenge by luciferase assay; format: cell-based
# Procedure, shortened: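 Cells co-transfected with pNF-κB-luc and pRL-TK-luc, pretreated 1 h with 6.25, 12.5 or 25 μM, then given LPS 1 μg/ml for another 1 h. Luciferase activity measured by luminometer. Three independent experiments.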
# RAW264.7 [16] = experiment: Inhibition of NF-kappaB in mouse RAW264.7 cells assessed as reduction of LPS-induced IL6 release at 6.25 to 25 uM pretreated for 1 hr before LPS challenge and measured after 24 hrs post LPS challenge by EIA; format: cell-based; procedure, shortened: as §4
# RAW264.7 [17] = experiment: Inhibition of NF-kappaB in mouse RAW264.7 cells assessed as inhibition of LPS-induced expression of COX2 preincubated 1 hr before LPS challenge measured after 24 hrs by Western blot analysis; format: cell-based; procedure, shortened: as §7
# RAW264.7 [18] = experiment: Cytotoxicity against mouse RAW264.7 cells assessed as effect on cell viability up to 50 uM after 24 hrs; format: cell-based; details: raw264.7, 24 h
# Procedure, shortened: (§8)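 RAW 264.7 viability checked after 24 h exposure to compounds up to 50 µM, with and without LPS.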
# RAW264.7 [19] = experiment: Inhibition of NF-kappaB in mouse RAW264.7 cells assessed as reduction of LPS-induced IL1beta mRNA expression at 6.25 to 25 uM after 4 hrs by quantitative RT-PCR analysis; format: cell-based; procedure, shortened: as §6
# RAW264.7 [20] = experiment: Inhibition of NF-kappaB in mouse RAW264.7 cells assessed as reduction of LPS-induced IL6 mRNA expression at 6.25 to 25 uM after 4 hrs by quantitative RT-PCR analysis; format: cell-based; procedure, shortened: as §6
# [21] = molecular target: Transcription factor p65 (Mus musculus) (UniProt Q04207); experiment: Inhibition of NF-kappaB p65 subunit nuclear translocation in LPS-induced mouse RAW264.7 cells pretreated for 1 hr before LPS challenge measured after 15 min or 1 hr post challenge by Western blot analysis
# RAW264.7 [22] = experiment: Antiinflammatory activity against mouse RAW264.7 cells assessed as inhibition of LPS-induced PGE2 production by EIA; format: functional, cell-based
# RAW264.7 [23] = experiment: Cytotoxicity against mouse LPS-stimulated RAW264.7 cells assessed as effect on cell viability up to 50 uM after 24 hrs; format: cell-based; details: raw264.7, 24 h; procedure, shortened: as §8
# RAW264.7 [24] = experiment: Inhibition of NF-kappaB in mouse RAW264.7 cells assessed as reduction of LPS-induced IL1beta release at 6.25 to 25 uM pretreated for 1 hr before LPS challenge and measured after 24 hrs post LPS challenge by EIA; format: cell-based; procedure, shortened: as §4
# RAW264.7 [25] = experiment: Inhibition of NF-kappaB activation in LPS-stimulated mouse RAW264.7 cells assessed as blockage of IkappaBalpha degradation pretreated at 6.25 to 25 uM for 1 hr before LPS challenge measured after 15 to 60 mins post challenge by Western blotting; format: cell-based; procedure, shortened: as §3
# RAW264.7 [26] = experiment: Antiinflammatory activity against mouse RAW264.7 cells assessed as inhibition of LPS-induced NO production at <16.73 uM preincubated for 1 hr before LPS challenge measured after 24 hrs by Griess method; format: functional, cell-based
# Transcription factor p65 (Mus musculus), sequence (Q04207 whole entry): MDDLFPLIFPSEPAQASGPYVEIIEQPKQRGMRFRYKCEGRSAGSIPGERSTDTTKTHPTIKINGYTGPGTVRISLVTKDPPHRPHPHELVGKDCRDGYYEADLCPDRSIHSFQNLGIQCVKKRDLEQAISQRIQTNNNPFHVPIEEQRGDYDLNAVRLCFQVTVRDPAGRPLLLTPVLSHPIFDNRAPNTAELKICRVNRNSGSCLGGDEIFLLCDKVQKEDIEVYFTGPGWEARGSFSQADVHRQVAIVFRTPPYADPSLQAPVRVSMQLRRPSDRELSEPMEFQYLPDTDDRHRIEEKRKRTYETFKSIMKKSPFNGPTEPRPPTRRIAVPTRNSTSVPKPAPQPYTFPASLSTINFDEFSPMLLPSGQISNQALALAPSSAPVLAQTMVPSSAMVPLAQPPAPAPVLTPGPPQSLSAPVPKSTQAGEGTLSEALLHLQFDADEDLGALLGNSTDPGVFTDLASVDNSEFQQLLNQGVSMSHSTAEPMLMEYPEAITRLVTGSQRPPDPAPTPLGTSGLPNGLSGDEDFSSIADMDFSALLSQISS
smiles,measurement,setting,value
O=c1cc(-c2ccccc2)oc2cc(O)c(O)c(O)c12 [BAICALEIN],inhibition at 25 µM,RAW264.7 [1],60.9%
same,inhibition at 25 µM,RAW264.7 [2],11.1%
same,IC50,RAW264.7 [3],> 100 µM
COc1cc2oc(-c3ccc(Br)cc3)cc(=O)c2c(OC)c1OC,inhibition,RAW264.7 [4],Active
same,inhibition,RAW264.7 [5],Active
same,inhibition,RAW264.7 [6],Active
same,IC50,RAW264.7 [7],14.2 µM
same,inhibition,RAW264.7 [7],Dose-dependent effect
same,inhibition,[8],Dose-dependent effect
same,inhibition,RAW264.7 [9],Dose-dependent effect
same,inhibition,RAW264.7 [10],Dose-dependent effect
same,inhibition,RAW264.7 [11],Active
same,inhibition,RAW264.7 [12],Active
same,inhibition,RAW264.7 [13],Dose-dependent effect
same,inhibition,[14],Dose-dependent effect
same,inhibition,RAW264.7 [15],Dose-dependent effect
same,inhibition at 25 µM,RAW264.7 [1],89.6%
same,inhibition,RAW264.7 [16],Active
same,inhibition,RAW264.7 [17],Dose-dependent effect
same,Activity,RAW264.7 [18],Non-toxic
same,inhibition,RAW264.7 [19],Active
same,inhibition,RAW264.7 [20],Active
same,inhibition at 25 µM,RAW264.7 [2],89.6%
same,inhibition,[21],Dose-dependent effect
same,IC50,RAW264.7 [22],11 µM
same,inhibition,RAW264.7 [22],Dose-dependent effect
same,IC50,RAW264.7 [3],69.9 µM
same,Activity,RAW264.7 [23],Non-toxic
same,inhibition,RAW264.7 [24],Active
same,inhibition,RAW264.7 [25],Active
Nc1ccc(-c2cc(=O)c3c(O)c(O)c(O)cc3o2)cc1,inhibition at 25 µM,RAW264.7 [1],83.1%
same,Activity,RAW264.7 [18],Non-toxic
same,inhibition at 25 µM,RAW264.7 [2],6.98%
same,IC50,RAW264.7 [3],94.1 µM
same,Activity,RAW264.7 [23],Non-toxic
COc1cc2oc(-c3ccc(N)cc3)cc(=O)c2c(OC)c1OC,inhibition at 25 µM,RAW264.7 [1],69.5%
same,Activity,RAW264.7 [18],Non-toxic
same,inhibition at 25 µM,RAW264.7 [2],23.1%
same,IC50,RAW264.7 [3],> 100 µM
same,Activity,RAW264.7 [23],Non-toxic
COc1cc2oc(-c3ccc([N+](=O)[O-])cc3)cc(=O)c2c(OC)c1OC,inhibition at 25 µM,RAW264.7 [1],84.4%
same,Activity,RAW264.7 [18],Non-toxic
same,inhibition at 25 µM,RAW264.7 [2],17.4%
same,IC50,RAW264.7 [3],> 100 µM
same,Activity,RAW264.7 [23],Non-toxic
O=c1cc(-c2ccc(Br)cc2)oc2cc(O)c(O)c(O)c12,inhibition at 25 µM,RAW264.7 [1],29.9%
same,Activity,RAW264.7 [18],Non-toxic
same,inhibition at 25 µM,RAW264.7 [2],27%
same,IC50,RAW264.7 [3],57.1 µM
same,Activity,RAW264.7 [23],Non-toxic
COc1cc2oc(-c3ccccc3)cc(=O)c2c(OC)c1OC [BAICALEIN TRIMETHYL ETHER],inhibition at 25 µM,RAW264.7 [1],42.2%
same,Activity,RAW264.7 [18],Non-toxic
same,inhibition at 25 µM,RAW264.7 [2],12.1%
same,IC50,RAW264.7 [3],> 100 µM
same,Activity,RAW264.7 [23],Non-toxic
COc1c(O)cc2oc(-c3ccccc3)cc(=O)c2c1O [OROXYLIN A],inhibition at 25 µM,RAW264.7 [2],12.4%
same,IC50,RAW264.7 [3],16.7 µM
same,Activity,RAW264.7 [26],inactive
O=c1cc(-c2ccc([N+](=O)[O-])cc2)oc2cc(O)c(O)c(O)c12,inhibition at 25 µM,RAW264.7 [1],29.9%
same,Activity,RAW264.7 [18],Non-toxic
same,inhibition at 25 µM,RAW264.7 [2],7.65%
same,IC50,RAW264.7 [3],> 100 µM
same,Activity,RAW264.7 [23],Non-toxic
